Values after ≈ are worked out from the molar mass of the structure shown.
Columns and labels:
[1] = test system: Enterococcus faecalis; assay: Antibacterial activity against Enterococcus faecalis ATCC 29212 after 16 to 22 hrs by broth dilution method; assay type: functional
Summary of the method: (§1)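 Broth microdilution per the CLSI approved standard (sixth edition), using two-fold serial dilutions of compound in Mueller–Hinton broth. Stocks at 5 mg/ml in DMF. Inoculum came from a direct colony suspension adjusted by turbidity to about 5 × 10⁴ CFU/well final. Trays were incubated at 35 °C for 16–22 h. MIC is the lowest concentration completely inhibiting growth (99% inhibition).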

[2] = test system: Streptococcus pyogenes; assay: Antibacterial activity against efflux-mediated macrolide-resistance Streptococcus pyogenes after 16 to 22 hrs by broth microdilution method; assay type: functional
Summary of the method: (§2)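 Two-fold serial dilutions in microdilution trays, following the CLSI dilution standard for aerobic bacteria. Medium was Mueller–Hinton broth with 5% horse serum for streptococci. Stocks were made at 5 mg/ml in DMF. Inoculum came from a direct colony suspension adjusted by turbidity to about 5 × 10⁴ CFU/well final. Incubation was at 35 °C for 16–22 h. MIC is the lowest concentration completely inhibiting growth (99% inhibition).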

[3] = test system: Streptococcus pneumoniae; assay: Antibacterial activity against constitutive macrolide-lincosamide-streptogramin-resistant Streptococcus pneumoniae after 16 to 22 hrs by broth microdilution method; assay type: functional; summary of the method: as §2
[4] = test system: Moraxella catarrhalis; assay: Antibacterial activity against Moraxella catarrhalis ATCC 23246 after 16 to 22 hrs by broth dilution method; assay type: functional; summary of the method: as §1
[5] = test system: Haemophilus influenzae; assay: Antibacterial activity against Haemophilus influenzae ATCC 49247 after 16 to 22 hrs by broth dilution method; assay type: functional
Summary of the method: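 Microdilution trays following the CLSI standard, with two-fold serial dilutions in supplemented broth suited to H. influenzae. DMF stocks at 5 mg/ml. Inoculum prepared from a turbidity-adjusted direct colony suspension to about 5 × 10⁴ CFU/well final. Incubated at 35 °C for 16–22 h. MIC is the lowest concentration giving complete (99%) growth inhibition.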

[6] = test system: Streptococcus pneumoniae; assay: Antibacterial activity against erythromycin-susceptible Streptococcus pneumoniae after 16 to 22 hrs by broth microdilution method; assay type: functional
Summary of the method: (§3)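 Streptococci tested by CLSI broth microdilution in Mueller–Hinton broth with 5% horse serum, using two-fold serial dilutions. Compounds were dissolved in DMF at 5 mg/ml (stock). Inoculum was a turbidity-adjusted direct colony suspension giving about 5 × 10⁴ CFU/well. Trays were held at 35 °C for 16–22 h. MIC is the lowest concentration completely inhibiting growth (99%).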

[7] = test system: Streptococcus pyogenes; assay: Antibacterial activity against inducible macrolide-lincosamide-streptogramin-resistant Streptococcus pyogenes 16 to 22 hrs by broth microdilution method; assay type: functional; summary of the method: as §2
[8] = test system: Escherichia coli; assay: Antibacterial activity against Escherichia coli ATCC 25922 after 16 to 22 hrs by broth dilution method; assay type: functional; summary of the method: as §1
[9] = test system: Staphylococcus aureus; assay: Antibacterial activity against Staphylococcus aureus ATCC 29213 after 16 to 22 hrs by broth microdilution method; assay type: functional; summary of the method: as §1
[10] = Chemical stability in 0.01 M artificial gastric juice assessed as half life at 37 degC; assay type: physicochemical
Summary of the method: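 Acid degradation followed as pseudo-first-order kinetics. Rate constants came from an exponential fit of reactant concentration versus time, and t1/2 was calculated from k.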

[11] = test system: Streptococcus pyogenes; assay: Antibacterial activity against erythromycin-susceptible Streptococcus pyogenes after 16 to 22 hrs by broth microdilution method; assay type: functional; summary of the method: as §3
[12] = test system: Streptococcus pneumoniae; assay: Antibacterial activity against efflux-mediated macrolide-resistant Streptococcus pneumoniae after 16 to 22 hrs by broth microdilution method; assay type: functional; summary of the method: as §2

Row | SMILES | MIC [1] | MIC [2] | MIC [3] | MIC [4] | MIC [5] | MIC [6] | MIC [7] | MIC [8] | MIC [9] | half-life [10] | MIC [11] | MIC [12]
1 | CC[C@H]1OC(=O)[C@H](C)[C@@H](O[C@H]2C[C@@](C)(OC)[C@@H](O)[C@H](C)O2)[C@H](C)[C@@H](O[C@@H]2O[C@H](C)C[C@H](N(C)C)[C@H]2O)[C@](C)(O)C[C@@H](C)CN(CCCNC(=O)Nc2cccc3ccccc23)[C@H](C)[C@@H](O)[C@]1(C)O | 4 µg/mL (≈ 4.16 µM) | 4 µg/mL (≈ 4.16 µM) | > 64 µg/mL | 0.5 µg/mL (≈ 0.52 µM) | 1 µg/mL (≈ 1.04 µM) | ≤ 0.125 µg/mL | 2 µg/mL (≈ 2.08 µM) | 8 µg/mL (≈ 8.32 µM) | 0.5 µg/mL (≈ 0.52 µM) | 1.98 h | ≤ 0.125 µg/mL | 4 µg/mL (≈ 4.16 µM)
2 | CC[C@H]1OC(=O)[C@H](C)[C@@H](O[C@H]2C[C@@](C)(OC)[C@@H](O)[C@H](C)O2)[C@H](C)[C@@H](O[C@@H]2O[C@H](C)C[C@H](N(C)C)[C@H]2O)[C@](C)(O)C[C@@H](C)CN(CCCN(CCC#N)C(=O)Nc2cccc3ccccc23)[C@H](C)[C@@H](O)[C@]1(C)O | 16 µg/mL (≈ 15.8 µM) | 8 µg/mL (≈ 7.89 µM) | 64 µg/mL (≈ 63.1 µM) | 0.5 µg/mL (≈ 0.493 µM) | 4 µg/mL (≈ 3.94 µM) | ≤ 0.125 µg/mL | 8 µg/mL (≈ 7.89 µM) | 8 µg/mL (≈ 7.89 µM) | 1 µg/mL (≈ 0.986 µM) | 1.8 h | ≤ 0.125 µg/mL | 16 µg/mL (≈ 15.8 µM)
3 | CC[C@H]1OC(=O)[C@H](C)[C@@H](O[C@H]2C[C@@](C)(OC)[C@@H](O)[C@H](C)O2)[C@H](C)[C@@H](O[C@@H]2O[C@H](C)C[C@H](N(C)C)[C@H]2O)[C@](C)(O)C[C@@H](C)CN(CCCN(CCC#N)C(=S)Nc2ccccc2)[C@H](C)[C@@H](O)[C@]1(C)O | > 64 µg/mL | 32 µg/mL (≈ 32.6 µM) | > 64 µg/mL | 4 µg/mL (≈ 4.08 µM) | 16 µg/mL (≈ 16.3 µM) | ≤ 0.125 µg/mL | 32 µg/mL (≈ 32.6 µM) | > 64 µg/mL | 2 µg/mL (≈ 2.04 µM) | – | ≤ 0.125 µg/mL | 32 µg/mL (≈ 32.6 µM)
4 | CC[C@H]1OC(=O)[C@H](C)[C@@H](O[C@H]2C[C@@](C)(OC)[C@@H](O)[C@H](C)O2)[C@H](C)[C@@H](O[C@@H]2O[C@H](C)C[C@H](N(C)C)[C@H]2O)[C@](C)(O)C[C@@H](C)CN(CCCNC(=O)NCc2ccccc2)[C@H](C)[C@@H](O)[C@]1(C)O | 16 µg/mL (≈ 17.3 µM) | 8 µg/mL (≈ 8.65 µM) | > 64 µg/mL | 1 µg/mL (≈ 1.08 µM) | 2 µg/mL (≈ 2.16 µM) | ≤ 0.125 µg/mL | 4 µg/mL (≈ 4.32 µM) | 8 µg/mL (≈ 8.65 µM) | 0.5 µg/mL (≈ 0.54 µM) | – | ≤ 0.125 µg/mL | 16 µg/mL (≈ 17.3 µM)
5 | CC[C@H]1OC(=O)[C@H](C)[C@@H](O[C@H]2C[C@@](C)(OC)[C@@H](O)[C@H](C)O2)[C@H](C)[C@@H](O[C@@H]2O[C@H](C)C[C@H](N(C)C)[C@H]2O)[C@](C)(O)C[C@@H](C)CN(CCCNC(=O)NC(C)C)[C@H](C)[C@@H](O)[C@]1(C)O | 32 µg/mL (≈ 36.5 µM) | 32 µg/mL (≈ 36.5 µM) | > 64 µg/mL | 1 µg/mL (≈ 1.14 µM) | 16 µg/mL (≈ 18.2 µM) | ≤ 0.125 µg/mL | 8 µg/mL (≈ 9.12 µM) | 16 µg/mL (≈ 18.2 µM) | 2 µg/mL (≈ 2.28 µM) | – | ≤ 0.125 µg/mL | 32 µg/mL (≈ 36.5 µM)
6 | CC[C@H]1OC(=O)[C@H](C)[C@@H](O[C@H]2C[C@@](C)(OC)[C@@H](O)[C@H](C)O2)[C@H](C)[C@@H](O[C@@H]2O[C@H](C)C[C@H](N(C)C)[C@H]2O)[C@](C)(O)C[C@@H](C)CN(CCCNC(=S)Nc2cccc3ccccc23)[C@H](C)[C@@H](O)[C@]1(C)O | 8 µg/mL (≈ 8.19 µM) | 4 µg/mL (≈ 4.09 µM) | > 64 µg/mL | 1 µg/mL (≈ 1.02 µM) | 2 µg/mL (≈ 2.05 µM) | ≤ 0.125 µg/mL | 4 µg/mL (≈ 4.09 µM) | 8 µg/mL (≈ 8.19 µM) | 1 µg/mL (≈ 1.02 µM) | – | ≤ 0.125 µg/mL | 4 µg/mL (≈ 4.09 µM)

Source: ChEMBL document CHEMBL1153576, “Novel ureas and thioureas of 15-membered azalides with antibacterial activity against key respiratory pathogens” (Eur J Med Chem, 2009)
